Laboratory results as given in ChEMBL document CHEMBL1148114, “New antiinfective and human 5-HT2 receptor binding natural and semisynthetic compounds from the Jamaican sponge Smenospongia aurea” (J Nat Prod, 2002).
≈ marks a conversion by molar mass, not a printed value. Calls of active or inactive are those of the source. The rule behind the calls is not given here.

Experiments:
Homo sapiens = species: Homo sapiens; assay: Displacement of [3H]methylspiperone form human cloned dopamine 4.2 receptor
[1] = biological target: T1, 5-hydroxytryptamine receptor 2C (Homo sapiens, UniProt P28335); assay: Displacement of [3H]mesulergine form human cloned 5HT2C receptor expressed in african green monkey COS7 cells at 30 uM by scintillation spectroscopy; assay type: cell-based; conditions: cos-7
T1 sequence (P28335 whole entry): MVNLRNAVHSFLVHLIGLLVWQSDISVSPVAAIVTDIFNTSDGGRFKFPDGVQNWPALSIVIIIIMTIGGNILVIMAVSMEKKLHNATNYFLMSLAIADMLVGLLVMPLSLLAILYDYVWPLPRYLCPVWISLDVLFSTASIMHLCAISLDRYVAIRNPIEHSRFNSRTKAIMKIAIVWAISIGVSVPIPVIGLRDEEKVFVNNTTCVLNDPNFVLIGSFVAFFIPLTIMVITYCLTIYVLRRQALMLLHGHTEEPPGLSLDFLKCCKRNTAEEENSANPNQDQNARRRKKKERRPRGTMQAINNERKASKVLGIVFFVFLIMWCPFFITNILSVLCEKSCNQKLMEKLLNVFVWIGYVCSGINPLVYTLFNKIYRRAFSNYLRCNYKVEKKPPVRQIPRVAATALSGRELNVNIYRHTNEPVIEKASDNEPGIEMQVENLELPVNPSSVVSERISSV
Summary of the method: (§1)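 Single-point competition on transfected COS-7 membranes (human 5-HT2A with [3H]methylspiperone; 5-HT2C with [3H]mesulergine), 50 mM Tris pH 7.4, 2 h at 25 °C; 10 µM mianserin defines nonspecific binding; filter-bound radioactivity counted by scintillation. DMSO stock 10 mM, diluted at least 1:100 in assay.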

Plasmodium falciparum = assay: Antimalarial activity against Plasmodium falciparum D6; assay type: functional, organism-based
[2] = biological target: T2, 5-hydroxytryptamine receptor 2A (Homo sapiens, UniProt P28223); assay: Displacement of [3H]methylspiperone form human cloned 5HT2A receptor expressed in african green monkey COS7 cells at 30 uM by scintillation spectroscopy; assay type: cell-based; conditions: cos-7; summary of the method: as §1
Vero = assay: Cytotoxicity against african green monkey Vero cells at 4.76 ug/mL; assay type: cell-based; conditions: chlorocebus sabaeus
Summary of the method: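 Vero (African green monkey kidney) cells exposed to compound at 4.76 µg/mL to assess cytotoxicity.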

[3] = system: Mycobacterium tuberculosis; assay: Antitubercular activity against Mycobacterium tuberculosis H37Rv; assay type: functional; conditions: for MIC: Mycobacterium tuberculosis, H37Rv
[4] = Selectivity index, ratio of IC50 for african green monkey (Cercopithecus aethiops) Vero cells to IC50 for Plasmodium falciparum D6; assay type: toxicity, cell-based; conditions: read-out: Selectivity Index
[5] = system: Mycobacterium tuberculosis; assay: Antitubercular activity against Mycobacterium tuberculosis H37Rv at 6.25 ug/mL; assay type: functional
[6] = biological target: T1, 5-hydroxytryptamine receptor 2C; assay: Displacement of [3H]mesulergine form human cloned 5HT2C receptor expressed in african green monkey COS7 cells by scintillation spectroscopy; assay type: cell-based, COS-7
Summary of the method: (§2)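 Transiently CaPO4-transfected COS-7 membranes carrying human 5-HT2A ([3H]methylspiperone) or 5-HT2C ([3H]mesulergine); equilibrium competition in 50 mM Tris pH 7.4, 2 h at 25 °C; nonspecific binding with 10 µM mianserin; filtration on PEI-treated GF/C, scintillation counting. Compounds from 10 mM DMSO stock diluted ≥1:100. Triplicate points, three experiments; Ki via Cheng-Prusoff, geometric means.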

[7] = biological target: T2, 5-hydroxytryptamine receptor 2A; assay: Displacement of [3H]methylspiperone form human cloned 5HT2A receptor expressed in african green monkey COS7 cells by scintillation spectroscopy; assay type: cell-based, COS-7; summary of the method: as §2
Plasmepsin II [8] = biological target: T3, Plasmepsin II (Plasmodium falciparum, UniProt P46925); assay: Inhibition of Plasmodium falciparum plasmepsin-2 by FRET assay
Plasmepsin II [9] = biological target: T3, Plasmepsin II; assay: Inhibition of Plasmodium falciparum plasmepsin-2 by fluorescence polarization assay
[10] = Plasmodium falciparum, D6, read-out: IC50

T2 sequence (P28223 whole entry): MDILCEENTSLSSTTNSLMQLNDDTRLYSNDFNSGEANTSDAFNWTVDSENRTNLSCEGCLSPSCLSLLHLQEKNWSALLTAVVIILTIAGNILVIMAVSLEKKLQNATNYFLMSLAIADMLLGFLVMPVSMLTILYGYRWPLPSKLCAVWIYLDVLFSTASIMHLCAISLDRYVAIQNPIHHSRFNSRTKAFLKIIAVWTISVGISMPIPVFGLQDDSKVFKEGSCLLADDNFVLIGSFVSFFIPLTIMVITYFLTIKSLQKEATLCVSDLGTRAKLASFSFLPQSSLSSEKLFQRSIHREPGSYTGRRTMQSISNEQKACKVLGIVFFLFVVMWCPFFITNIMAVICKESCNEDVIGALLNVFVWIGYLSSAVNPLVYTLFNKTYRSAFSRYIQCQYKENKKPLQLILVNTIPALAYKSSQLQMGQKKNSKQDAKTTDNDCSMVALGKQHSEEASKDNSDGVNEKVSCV
T3 sequence (P46925 whole entry): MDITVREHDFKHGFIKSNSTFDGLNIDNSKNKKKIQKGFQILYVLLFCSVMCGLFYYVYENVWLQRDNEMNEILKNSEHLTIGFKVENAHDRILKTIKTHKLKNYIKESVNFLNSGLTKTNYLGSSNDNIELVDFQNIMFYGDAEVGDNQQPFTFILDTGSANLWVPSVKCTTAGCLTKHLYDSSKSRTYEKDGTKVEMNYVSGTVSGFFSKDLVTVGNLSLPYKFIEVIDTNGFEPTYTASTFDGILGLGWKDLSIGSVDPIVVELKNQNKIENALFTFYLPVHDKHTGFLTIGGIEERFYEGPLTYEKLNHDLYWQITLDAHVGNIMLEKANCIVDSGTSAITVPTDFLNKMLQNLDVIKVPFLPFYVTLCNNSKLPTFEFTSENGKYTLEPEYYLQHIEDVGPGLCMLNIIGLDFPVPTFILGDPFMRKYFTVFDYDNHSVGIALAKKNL

For `CN1C(=N)N/C(=C/c2c[nH]c3ccccc23)C1=O`, the Activity (Homo sapiens) was “inactive”, the Ki [1] was “Not Active” and the IC50 (Plasmodium falciparum) was “Not Active”. The Ki [2] was “Not Active” and the Activity (Vero) was “Non-toxic”.

With `C[C@H]1CC[C@H]2C(C)(C)CCC[C@]23Oc2ccc(OC(=S)N(C)C)cc2C[C@]13C` the “inhibition (INH)” value [3] was 100%, the MIC [3] was under 6.25 mg/L and the Activity (Homo sapiens) was “inactive”. The IC50 (Plasmodium falciparum; [10]) was 0.087 mg/L (≈ 0.217 µM), the Activity (Vero) was “Non-toxic” and the selectivity ratio [4] was over 55. For the same compound, the inhibition at 6.25 µg/mL [5] was 100%.

In the case of `CN1C(=N)N/C(=C/c2c[nH]c3cc(Br)ccc23)C1=O`, the Activity (Homo sapiens) is reported as “inactive”, the IC50 (Plasmodium falciparum; [10]) is reported as 1.1 mg/L (≈ 3.45 µM) and the Ki [6] is reported as 2.3 µM. For the same compound, the Activity (Vero) was “Non-toxic”, the Ki [7] was over 100 µM and the inhibition ([7]; COS-7, concentration not given here) was 10%. The selectivity ratio [4] was over 4.3, the IC50 (Plasmepsin II [8]) was 53 µM and the IC50 (Plasmepsin II [9]) was 66 µM.

With `C[C@H]1CC[C@H]2C(C)(C)CCC[C@]23Oc2ccc(O)cc2C[C@]13C` [AUREOL] the “inhibition (INH)” value [3] was 31%, the MIC [3] was over 6.25 mg/L and the Activity (Homo sapiens) was “inactive”. For the same compound, the IC50 (Plasmodium falciparum) was “Not Active”, the Activity (Vero) was “Non-toxic” and the inhibition at 6.25 µg/mL [5] was 31%.

In the case of `C/N=C1\NC(=O)/C(=C\c2c[nH]c3ccccc23)N1C` [ISOPLYSIN A], the Activity (Homo sapiens) is reported as “inactive”, the Ki [1] is reported as “Not Active” and the IC50 (Plasmodium falciparum; [10]) is reported as 0.97 mg/L (≈ 3.81 µM). The Ki [2] was “Not Active”, the Activity (Vero) was “Non-toxic” and the selectivity ratio [4] was over 4.9.

For `CN1C(=N)N(C)/C(=C/c2c[nH]c3cc(Br)ccc23)C1=O`, the Activity (Homo sapiens) was “inactive”, the IC50 (Plasmodium falciparum; [10]) was 0.34 mg/L (≈ 1.02 µM) and the Ki [6] was 0.33 µM. For the same compound, the Activity (Vero) was “Non-toxic”, the Ki [7] was 2 µM and the selectivity ratio [4] was over 14.

For `CC(=O)Oc1ccc2c(c1)C[C@]1(C)[C@@H](C)CC[C@H]3C(C)(C)CCC[C@]31O2` [AUREOL ACETATE], the Activity (Homo sapiens) was “inactive”, the IC50 (Plasmodium falciparum) was “Not Active” and the Activity (Vero) was “Non-toxic”. It also gave an inhibition at 6.25 µg/mL [5] of 34%.

In the case of `C[C@H]1CC[C@H]2C(C)(C)CCC[C@]23Oc2ccc(O)c(Cl)c2C[C@]13C`, the Activity (Homo sapiens) is reported as “inactive”, the IC50 (Plasmodium falciparum; [10]) is reported as 3.4 mg/L (≈ 9.74 µM) and the Activity (Vero) is reported as “Non-toxic”. For the same compound, the selectivity ratio [4] was over 1.4 and the inhibition at 6.25 µg/mL [5] was 38%.

For `O=C1C(=O)c2[nH]cc3c2C(=C1Br)NCC3` [MAKALUVAMINE O], the Activity (Homo sapiens) was “inactive”, the Ki [1] was “Not Active” and the IC50 (Plasmodium falciparum; [10]) was 0.94 mg/L (≈ 3.52 µM). For the same compound, the Ki [2] was “Not Active”, the Activity (Vero) was “Non-toxic” and the selectivity ratio [4] was over 5.1.

In the case of `CC/N=C1\N(C)C(=O)/C(=C\c2c[nH]c3ccccc23)N1C`, the Activity (Homo sapiens) is reported as “inactive”, the IC50 (Plasmodium falciparum) is reported as “Not Active” and the Ki [6] is reported as 3.5 µM. The Activity (Vero) was “Non-toxic” and the Ki [7] was 1.7 µM.

For `C/N=C1\N(C)C(=O)/C(=C\c2c[nH]c3ccccc23)N1C` [METHYLAPLYSINOPSIN], the Activity (Homo sapiens) was “inactive”, the Ki [1] was “Not Active” and the IC50 (Plasmodium falciparum) was “Not Active”. For the same compound, the Ki [2] was “Not Active” and the Activity (Vero) was “Non-toxic”.

In the case of `COc1ccc2c(c1)C[C@]1(C)[C@@H](C)CC[C@H]3C(C)(C)CCC[C@]31O2`, the Activity (Homo sapiens) is reported as “inactive”, the IC50 (Plasmodium falciparum) is reported as “Not Active” and the Activity (Vero) is reported as “Non-toxic”. For the same compound, the inhibition at 6.25 µg/mL [5] was 53%.
